TRPC4 inh: blocks the mouse TRPC4 cation channel; Q9QUQ5; HEK293 TRPC4beta/mu-opioid, DAMGO-evoked Fluo4 calcium flux; active compounds read low; B-score at 10 µM; 0.39% of 300,000 active; AID 2247;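 active = B-score over 3 SD under the library average, no early fluorescence shift, positive overall ratio signal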
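Material: HEK293 cells with stable TRPC4beta plus mu-opioid receptor expression / Probe or stimulus: DAMGO in two steps, submaximal then maximal / Compound: single concentration per test compound / Technique: kinetic Fluo4 fluorescence imaging of calcium influx / Read-out: per-well B score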
TRPC6 act: activators of mouse TRPC6 channel; AID 2550; HEK293-TRPC6 membrane potential dye fluorescence; active compounds read high; B-score at 10 µM; 0.13% of 310,000 active;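 active = B-score of the integrated fluorescence ratio above library mean plus 3 SD, and starting fluorescence ratio within library mean plus 5 SD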;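 also: higher score means more depolarization so channel activation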
Target sequence (Q61143 whole entry, looked up): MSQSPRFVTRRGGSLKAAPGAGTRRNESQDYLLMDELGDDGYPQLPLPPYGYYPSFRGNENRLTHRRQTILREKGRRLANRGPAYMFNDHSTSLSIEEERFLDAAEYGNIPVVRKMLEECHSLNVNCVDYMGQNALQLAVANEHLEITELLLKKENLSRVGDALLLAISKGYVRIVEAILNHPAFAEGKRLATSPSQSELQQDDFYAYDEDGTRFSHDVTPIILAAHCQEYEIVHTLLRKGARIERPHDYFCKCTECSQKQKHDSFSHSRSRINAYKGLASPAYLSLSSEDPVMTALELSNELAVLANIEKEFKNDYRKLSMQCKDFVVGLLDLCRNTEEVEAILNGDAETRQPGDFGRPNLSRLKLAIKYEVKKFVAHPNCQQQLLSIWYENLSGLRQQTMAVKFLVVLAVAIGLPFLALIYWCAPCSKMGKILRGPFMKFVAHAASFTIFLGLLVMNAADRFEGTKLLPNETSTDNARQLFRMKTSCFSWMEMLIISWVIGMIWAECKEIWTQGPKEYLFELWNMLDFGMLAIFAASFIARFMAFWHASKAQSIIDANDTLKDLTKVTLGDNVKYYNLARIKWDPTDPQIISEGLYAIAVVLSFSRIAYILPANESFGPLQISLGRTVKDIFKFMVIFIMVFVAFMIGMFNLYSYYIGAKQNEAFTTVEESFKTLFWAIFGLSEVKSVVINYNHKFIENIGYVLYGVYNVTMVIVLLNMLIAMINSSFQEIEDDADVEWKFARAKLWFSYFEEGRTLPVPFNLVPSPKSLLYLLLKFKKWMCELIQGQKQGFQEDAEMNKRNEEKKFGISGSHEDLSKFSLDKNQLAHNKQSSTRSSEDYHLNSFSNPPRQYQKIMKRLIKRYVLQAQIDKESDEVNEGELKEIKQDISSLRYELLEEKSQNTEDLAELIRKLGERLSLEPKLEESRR
TRPC4 potent: TRPC4 (mouse) allosteric potentiation; 0.42% of 310,000 active; B-score at 10 µM; HEK293 TRPC4beta/mu-opioid, DAMGO EC20, Fluo-4 Ca2+ flux; active compounds read high; Q9QUQ5;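 active = B-score of calcium response area above 5 SD of library B-scores, with initial fluorescence ratio within 5 SD of library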;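 also: B-score of integrated fluorescence ratio over time as area under calcium response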
TRPC6 inhibitor: mouse TRPC6 channel inhibition; Q61143; HEK293-TRPC6, membrane potential dye, ACh-evoked depolarization; active compounds read low; B-score at 10 µM; 1.1% of 310,000 active; AID 2553;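 active = B-score under library mean minus 3 SD, initial fluorescence not abnormally high, positive integrated signal ratio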;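 also: B-score derived from integrated fluorescence ratio over the kinetic read; more negative B-score means stronger inhibition of depolarization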
TRPC4 agonist: opens the mouse TRPC4 cation channel. 0.49% of 310,000 active. HEK293 TRPC4beta/mu-opioid, Fluo4 calcium fluorescence; active compounds read high. AID 2237. B-score at 10 µM. Q9QUQ5;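 active = B-score above 5 SD of library B-scores, and initial fluorescence ratio not above library mean plus 5 SD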;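 also: positive B-score marks a calcium rise read as TRPC4 activation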
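Material: TRPC4beta and mu-opioid receptor HEK293 stable cells | Incubation: 45 min room-temperature Fluo4 loading, 110 s read | Detection: Kinetic Fluo4 calcium fluorescence | Measure: Integrated baseline-normalised fluorescence ratio, converted to per-well B score | Benchmarks: Low control buffer alone, high control maximal DAMGO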
Active calls of the source: *. Rows were chosen to be rich in hits. Some 2.3% of all compounds tested hit in one or more screens of this group.

Screening C=CC#CC[N+]1(CC#Cc2ccccc2)CCOCC1 returned TRPC4 inh inactive, TRPC6 act inactive, TRPC4 potent inactive, TRPC6 inhibitor inactive and TRPC4 agonist inactive.
`CCCN(CCO)CCCc1ccccc1` gave TRPC4 inh inactive, TRPC6 act inactive, TRPC4 potent 11*, TRPC6 inhibitor inactive and TRPC4 agonist inactive.
COc1ccc(CCNC(=O)C2CCN(C(=O)c3ccc(C(C)(C)C)cc3)CC2)cc1 was read as TRPC4 inh inactive, TRPC6 act inactive, TRPC4 potent 17*, TRPC6 inhibitor inactive and TRPC4 agonist inactive.
For COc1ccccc1CNC(=O)Cn1cccc1C(=O)c1ccccc1C the results were TRPC4 inh inactive, TRPC6 act inactive, TRPC4 potent inactive, TRPC6 inhibitor inactive and TRPC4 agonist inactive.
Cn1cc(CN2CCCCC2CO)c(-c2ccc(Oc3ccccc3)cc2)n1 (stereo unspecified) was read as TRPC4 inh -7*, TRPC6 act inactive, TRPC4 potent inactive, TRPC6 inhibitor inactive and TRPC4 agonist inactive.
`CCN(CC)CCCNCC(=O)Nc1ccc2c(c1)CCC2` gave TRPC4 inh inactive, TRPC6 act inactive, TRPC4 potent inactive, TRPC6 inhibitor inactive and TRPC4 agonist inactive.
`Oc1c(Cl)cc(Cl)cc1Sc1cc(Cl)cc(Cl)c1O` gave TRPC4 inh inactive, TRPC6 act inactive, TRPC4 potent inactive, TRPC6 inhibitor -8.38* and TRPC4 agonist 86*.
NC(=O)C1CCN(C(=O)CCSCc2ccc(Cl)c(Cl)c2)CC1 was read as TRPC4 inh inactive, TRPC6 act inactive, TRPC4 potent inactive, TRPC6 inhibitor inactive and TRPC4 agonist inactive.
Screening CCC(=O)N/N=C/c1ccc(-c2ccc([N+](=O)[O-])cc2)o1 returned TRPC4 inh inactive, TRPC6 act inactive, TRPC4 potent inactive, TRPC6 inhibitor inactive and TRPC4 agonist inactive.
Screening CN1CCC(CNC(=O)Nc2ccccc2)(c2ccccc2)CC1 returned TRPC4 inh inactive, TRPC6 act inactive, TRPC4 potent inactive, TRPC6 inhibitor inactive and TRPC4 agonist 172*.
`Cc1cc(C)c(C#N)c(SCCN2CCOCC2)n1` gave TRPC4 inh inactive, TRPC6 act inactive, TRPC4 potent inactive, TRPC6 inhibitor inactive and TRPC4 agonist inactive.
Screening CN(CCc1ccccn1)c1ccc([N+](=O)[O-])cn1 returned TRPC4 inh inactive, TRPC6 act inactive, TRPC4 potent inactive, TRPC6 inhibitor inactive and TRPC4 agonist 189*.
CN(C(=O)COC(=O)c1ccccc1NCCO)C1CCS(=O)(=O)C1 (stereo unspecified) was read as TRPC4 inh inactive, TRPC6 act inactive, TRPC4 potent inactive, TRPC6 inhibitor inactive and TRPC4 agonist inactive.
For CCC(NC(=O)Nc1nnc(C(F)(F)F)s1)(C(F)(F)F)C(F)(F)F the results were TRPC4 inh inactive, TRPC6 act inactive, TRPC4 potent inactive, TRPC6 inhibitor -6.08* and TRPC4 agonist inactive.
`CCCCC(=O)NC(=S)NNC(=O)c1ccc(Cl)cc1Cl` gave TRPC4 inh inactive, TRPC6 act inactive, TRPC4 potent inactive, TRPC6 inhibitor inactive and TRPC4 agonist 165*.
Screening COCCn1c(SCC(=O)Nc2ccc(S(=O)(=O)N3CCOCC3)cc2)nc2ccccc21 returned TRPC4 inh inactive, TRPC6 act inactive, TRPC4 potent 31*, TRPC6 inhibitor inactive and TRPC4 agonist inactive.
Screening O=C1COc2ccc(N3C(=O)C=CC3=O)cc2N1 returned TRPC4 inh -7*, TRPC6 act inactive, TRPC4 potent inactive, TRPC6 inhibitor inactive and TRPC4 agonist inactive.
For O=C(Cc1ccccc1)Nc1ccccc1Sc1ccccc1 the results were TRPC4 inh -6*, TRPC6 act inactive, TRPC4 potent inactive, TRPC6 inhibitor inactive and TRPC4 agonist inactive.

Assay outcomes (PubChem BioAssay)
